# According to ChEMBL document CHEMBL1137526, “The design and synthesis of N-1-alkylated-5-aminoarylalkylsubstituted-6-methyluracils as potential non-nucleoside HIV-1 RT inhibitors” (Bioorg Med Chem, 2007):
# The source made the active and inactive calls. The rule behind the calls is not given here.
# Target: Human immunodeficiency virus type 1 reverse transcriptase (Human immunodeficiency virus 1, UniProt Q72547)
# Experiment: Inhibition of HIV1 reverse transcriptase by ELISA
# Method in brief: (§1)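 Recombinant HIV-1 RT, non-radioactive ELISA. Oligo(dT) attached through its 5'-phosphate to the plate acts as primer on a poly(A) template (10 µg/ml). Read-out by streptavidin-alkaline phosphatase with PNPP.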
row,SMILES,IC50 [µM]
1,CCOCn1c(C)c(CNc2cc(Cl)c(Cl)cc2Cl)c(=O)[nH]c1=O,0.82
2,CCOCn1c(C)c(CNc2cc(C)ccc2C)c(=O)[nH]c1=O,26.2
3,Cc1c(CNC2CCCCC2)c(=O)[nH]c(=O)n1COCc1ccccc1,5.09
4,Cc1ccc(NCc2c(C)n(COCc3ccccc3)c(=O)[nH]c2=O)cc1,13.8
5,CCOCn1c(C)c(CNc2ccccc2[N+](=O)[O-])c(=O)[nH]c1=O,> 100
6,CCOCn1c(C)c(CNc2ccccn2)c(=O)[nH]c1=O,54.7
7,Cc1c(CN(C)c2ccccc2)c(=O)[nH]c(=O)n1COCc1ccccc1,3.49
8,Cc1c(CNc2cc(Cl)c(Cl)cc2Cl)c(=O)[nH]c(=O)n1COCc1ccccc1,> 100

# Target: Human immunodeficiency virus type 1 reverse transcriptase (Human immunodeficiency virus 1) (UniProt Q72547)
# Experiment: Inhibition of HIV1 reverse transcriptase upto 100 uM by ELISA
# Method in brief: as §1
row,SMILES,Activity
1,CCOCn1c(C)c(CNc2ccc([N+](=O)[O-])cc2)c(=O)[nH]c1=O,inactive
2,CCOCn1c(C)c(CNc2c(Cl)cc(Cl)cc2Cl)c(=O)[nH]c1=O,inactive
3,CCOCn1c(C)c(CN(C)c2ccccc2)c(=O)[nH]c1=O,inactive
4,CCOCn1c(C)c(CNc2cccc([N+](=O)[O-])c2)c(=O)[nH]c1=O,inactive
5,CCOCn1c(C)c(CNc2cccc3ccccc23)c(=O)[nH]c1=O,inactive
6,Cc1c(CNc2ccccc2[N+](=O)[O-])c(=O)[nH]c(=O)n1COCc1ccccc1,inactive
7,CCOCn1c(C)c(CNc2ncccn2)c(=O)[nH]c1=O,inactive
8,CCOCn1c(C)c(CNc2c(C)cccc2C)c(=O)[nH]c1=O,inactive
9,Cc1c(CNc2c(Cl)cc(Cl)cc2Cl)c(=O)[nH]c(=O)n1COCc1ccccc1,inactive
10,Cc1c(CNc2ccc([N+](=O)[O-])cc2)c(=O)[nH]c(=O)n1COCc1ccccc1,inactive
11,CCOCn1c(C)c(CNC2CCCCC2)c(=O)[nH]c1=O,inactive
12,CCOCn1c(C)c(CNc2ccc(C)cc2)c(=O)[nH]c1=O,inactive
13,Cc1c(CNc2cccc([N+](=O)[O-])c2)c(=O)[nH]c(=O)n1COCc1ccccc1,inactive
